In ChEMBL document CHEMBL4699419, “Antileishmanial assessment of isoxazole derivatives against L. donovani” (RSC Med Chem, 2020):

How the values were obtained:
[1] = Cytotoxicity against mouse J774A1 cells assessed as reduction in cell viability incubated for 48 hrs by MTT assay; format: cell-based, J774.A1
Procedure, shortened: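 J774A.1 macrophages, 0.2 × 10^6 per well, incubated overnight at 37 °C in 5% CO2, then exposed to compounds in DMSO for 48 h, with DMSO dilutions as controls. Viability read by MTT formazan at 600 nm. CC50 = 50% viability reduction versus medium-only cells, from probit regression; three independent experiments.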

[2] = Selectivity index, ratio of CC50 for mouse J774.A1 cells to IC50 for amastigote form of Leishmania donovani MHOM/IN/80/Dd8; format: toxicity; details: read-out: Ratio CC50/IC50
Procedure, shortened: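 Macrophages infected at a 1:10 ratio with stationary promastigotes, then treated 72 h at 37 °C; luminescence read with Steady-Glo. IC50 values from probit analysis.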

Leishmania donovani [3] = assay: Antileishmanial activity against Leishmania donovani MHOM/IN/80/Dd8 promastigotes harboring luciferase reporter gene infected in mouse J774 cells assessed as inhibition of amastigote growth incubated for 72 hrs by Steady-Glo luminescence assay; format: functional, organism-based; details: Leishmania donovani, MHOM/IN/80/Dd8, J774, 72 h; read-out: IC50
Procedure, shortened: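 J774A.1 mouse macrophages (2 × 10^5 per well, RPMI-1640 + 10% FCS, 37 °C CO2) infected after 24 h with stationary-phase luciferase-transgenic promastigotes at 1:10 macrophage:parasite; compounds in complete medium for 72 h at 37 °C. Medium swapped for PBS, Steady-Glo added, luminescence read; % inhibition vs untreated control RLU. IC50 by Probit log dose/response regression, three independent experiments.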

Leishmania donovani [4] = assay: Antileishmanial activity against late log phase promastigote stage of Leishmania donovani MHOM/IN/80/Dd8 harboring luciferase reporter gene incubated for 72 hrs by Steady-Glo luminescence assay; format: functional, organism-based; details: Leishmania donovani, MHOM/IN/80/Dd8, 72 h; read-out: IC50
Procedure, shortened: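 Luciferase-transfected promastigotes kept at 25 ± 1 °C in medium 199 + 10% heat-inactivated FCS + G418 (20 μg ml–1). Late-log cells (5 × 10^5 per well) grown 72 h with graded compound concentrations from DMSO, DMSO dilution controls. Aliquot mixed 1:1 with Steady-Glo, luminescence (RLU) read; % inhibition vs control. IC50 by Probit regression, three independent experiments.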

SMILES | CC50 at 48 h [1] [µM] | selectivity ratio [2] | IC50 (Leishmania donovani [3]) [µM] | IC50 (Leishmania donovani [4]) [µM]
O=C(c1c([N+](=O)[O-])noc1-c1ccc([N+](=O)[O-])cc1)N1CCOCC1 | 66 | 4.22 | 15.6 | 2.71
COC(=O)c1c(NCCNc2cc(C(F)(F)F)nc3c(C(F)(F)F)cccc23)noc1-c1ccc([N+](=O)[O-])cc1 | 73 | 4.03 | 18.1 | 10.1
COC(=O)c1c(NCCNc2cc(C(F)(F)F)nc3c(C(F)(F)F)cccc23)noc1-c1ccccc1F | 80.4 | 4.52 | 17.8 | 43.2
COC(=O)c1c(NCCCNc2ccnc3cc(Cl)ccc23)noc1-c1cc2c(cc1[N+](=O)[O-])OCO2 | 73.6 | 4.55 | 16.1 | 7.75
O=C(NCc1ccc(F)cc1)c1c([N+](=O)[O-])noc1-c1ccc(Cl)cc1Cl | 86.4 | 1.7 | 50.6 | 2.46
COc1ccc(CNC(=O)c2c([N+](=O)[O-])noc2-c2ccc([N+](=O)[O-])cc2)cc1 | 69.6 | 33.8 | 2.06 | 3.52
COc1ccc(CNC(=O)c2c([N+](=O)[O-])noc2-c2ccc(Cl)cc2Cl)cc1OC | 81.8 | 41.9 | 1.95 | 5.24
COC(=O)c1c([N+](=O)[O-])noc1-c1ccccc1Br | 34.8 | 1.08 | 32.2 | 0.34
O=C(NCCN1CCOCC1)c1c([N+](=O)[O-])noc1-c1ccc([N+](=O)[O-])cc1 | 76.5 | 3.49 | 21.9 | 2.83
COC(=O)c1c(NCCCCNc2ccnc3cc(Cl)ccc23)noc1-c1ccccc1F | 70.9 | 3.56 | 19.9 | 10.6
COC(=O)c1c(NCCNc2ccnc3cc(Cl)ccc23)noc1-c1ccccc1F | 3.42 | 2.32 | 1.47 | 1.73
CCCNC(=O)c1c([N+](=O)[O-])noc1-c1ccc([N+](=O)[O-])cc1 | 76.2 | 3.57 | 21.3 | 3.07
CC(C)CCNC(=O)c1c([N+](=O)[O-])noc1-c1ccc([N+](=O)[O-])cc1 | 67 | 3.85 | 17.4 | 3.01
COC(=O)c1c(NCCCN2CCOCC2)noc1-c1cc2c(cc1[N+](=O)[O-])OCO2 | 65 | 3.82 | 17 | 27.8
COC(=O)c1c(NCCCCNc2ccnc3cc(Cl)ccc23)noc1-c1ccc([N+](=O)[O-])cc1 | 136 | 73.8 | 1.84 | 2.85
O=C(Nc1ccccc1)c1c([N+](=O)[O-])noc1-c1ccc(Cl)cc1 | 89.3 | 25.1 | 3.56 | 2.81
COC(=O)c1c(NCCCNc2ccnc3cc(Cl)ccc23)noc1-c1ccc([N+](=O)[O-])cc1 | 106 | 33.9 | 3.14 | 3.37

SMILES | CC50 at 48 h [1] [µM] | selectivity ratio [2] | IC50 (Leishmania donovani [3]) [µM] | IC50 (Leishmania donovani [4]) [µM]
O=C(NCc1cccc(Cl)c1Cl)c1c([N+](=O)[O-])noc1-c1ccc(Cl)cc1Cl | 81.8 | 58 | 1.41 | 3.49
CCN(CC)CCNc1noc(-c2ccc([N+](=O)[O-])cc2)c1C(=O)OC | 69.2 | 8.49 | 8.15 | 26
O=C(NCc1ccc(F)cc1)c1c([N+](=O)[O-])noc1-c1ccc(Cl)cc1 | 91.9 | 4.72 | 19.4 | 1.16
COC(=O)c1c(NCCCCNc2ccnc3cc(Cl)ccc23)noc1-c1ccc(Cl)cc1Cl | 93.5 | 3.39 | 27.6 | 5.93
COC(=O)c1c(NCc2ccc(OC)c(OC)c2)noc1-c1ccc(Cl)cc1Cl | 7.58 | 3 | 2.37 | 4.49
COC(=O)c1c([N+](=O)[O-])noc1-c1cccc(-c2cnco2)c1 | 19.7 | 3.6 | 4.8 | 0.77
COC(=O)c1c(NCCCN2CCOCC2)noc1-c1ccc([N+](=O)[O-])cc1 | 71.8 | 15.8 | 4.53 | 33.8
COC(=O)c1c([N+](=O)[O-])noc1-c1cc(-c2ccccc2Cl)n(-c2ccccc2)n1 | 79.9 | 3.76 | 21.2 | 0.76
COC(=O)c1c(NCCNc2ccnc3cc(Cl)ccc23)noc1-c1cc2c(cc1[N+](=O)[O-])OCO2 | 3.7 | 2.48 | 1.49 | 2.04
O=C(NCc1cccc(Cl)c1Cl)c1c([N+](=O)[O-])noc1-c1ccc(Cl)cc1 | 73.7 | 3.76 | 19.6 | 2.9
COc1ccc(CNC(=O)c2c([N+](=O)[O-])noc2-c2ccc(Cl)cc2Cl)cc1 | 80.5 | 39.6 | 2.03 | 3.42
O=C(NCc1cccc(Br)c1)c1c([N+](=O)[O-])noc1-c1ccc(Cl)cc1Cl | 71.2 | 9.19 | 7.74 | 3.05
COC(=O)c1c(NCc2ccccc2)noc1-c1ccc(Cl)cc1Cl | 54.1 | 32.8 | 1.65 | 35.4
COc1cccc(CNC(=O)c2c([N+](=O)[O-])noc2-c2ccc(Cl)cc2)c1 | 68.5 | 20 | 3.43 | 2.79
COc1ccc(CNC(=O)c2c([N+](=O)[O-])noc2-c2ccc(Cl)cc2)cc1 | 89.5 | 9.5 | 9.41 | 2.67
COC(=O)c1c([N+](=O)[O-])noc1-c1ccccc1Cl | 80 | 4.82 | 16.6 | 2.72
COC(=O)c1c(NCc2ccc(Cl)cc2)noc1-c1ccc([N+](=O)[O-])cc1 | 78.3 | 9.93 | 7.88 | 3.79
